This is an account of results in the M2OR odorant receptor database.

This assay addresses T1, OR1L3 (Homo sapiens) (UniProt Q8NH93).
T1 sequence (whole entry): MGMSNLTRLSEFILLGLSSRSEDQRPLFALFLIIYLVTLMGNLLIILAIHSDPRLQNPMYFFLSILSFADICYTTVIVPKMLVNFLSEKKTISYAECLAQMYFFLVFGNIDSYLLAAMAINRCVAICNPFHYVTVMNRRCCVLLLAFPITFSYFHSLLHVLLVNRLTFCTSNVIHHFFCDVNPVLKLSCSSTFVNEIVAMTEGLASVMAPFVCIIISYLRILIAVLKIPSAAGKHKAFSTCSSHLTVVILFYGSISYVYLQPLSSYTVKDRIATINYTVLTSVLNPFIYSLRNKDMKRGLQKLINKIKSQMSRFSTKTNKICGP
The settings on record: stereoisomer not certain. The gist of the method: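 Values were gathered from published papers (main text and supplementary material), with extra details requested from the original authors when needed, and checked for typos and inconsistencies. Each receptor–molecule pair is called responsive (active) if the original authors judged the measured signal statistically different from baseline, and non-responsive (inactive) otherwise. Assay methods varied by source, often transient mammalian cell-line luciferase assays. Recorded details include cell line, G-protein, co-transfected protein and tags.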

With `C=CC(C)(CCC=C(C)C)OC(C)=O` (centres undefined), the “odorant receptor agonist call” value is “inactive”.
The value for `CC=CC(=O)C1C(C)=CCCC1(C)C` (centres undefined) was “active”; that for `CCCCC1CCC(=O)O1` (centres undefined) was “inactive”.
`CC1CC(C)(c2ccccc2)CO1` (centres undefined): the “odorant receptor agonist call” value is “inactive”.
The value for `CC(C)CCCC(C)(C)O` was “inactive”; that for `CCC(=O)C=CC1C(C)=CCCC1(C)C` (centres undefined) was “inactive”; that for `C=CCOC(=O)COCCC(C)C` was “inactive”.
The value for `COC1CC2CC1C1CC(C=O)CC21` (centres undefined) was “inactive”; that for `CC1=CCC2CC1C2(C)C` (centres undefined) was “inactive”.
The value for `CC(=O)OCc1ccccc1` was “inactive”; that for `CCC=C(C)C(O)CCCCC` (centres undefined) was “inactive”; that for `Cc1occc(=O)c1OC(=O)C(C)C` was “inactive”.
As to `OCc1ccccc1`, the “odorant receptor agonist call” value is “inactive”.
The same measure for `COc1ccc(C)cc1`: “inactive”.
